Measurements as given in ChEMBL document CHEMBL4359917, “Design, synthesis, and biological evaluation of novel benzodiazepine derivatives as anticancer agents through inhibition of tubulin polymerization in vitro and in vivo” (Eur J Med Chem, 2019).
Active and inactive are the calls of the source. No cut-off for these calls is given here.

Columns and labels:
HeLa = test: Antiproliferative activity against human HeLa cells assessed as cell growth inhibition measured after 48 hrs by MTT assay; type: functional, cell-based
Outline: (§1)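 Cancer cell lines exposed to compounds for 48 h; viability read by MTT assay. IC50 reported as mean ± SD from at least three independent experiments.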

A549 [1] = test: Induction of apoptosis in human A549 cells assessed as live cells at 10 nM after 24 hrs by annexin V-FITC/propidium iodide staining based flow cytometry (reference value: 99.75 %); type: functional
Outline: (§2)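 A549 cells treated at 1, 5 or 10 nM for 24 or 48 h, then analysed by flow cytometry. Quadrants: upper left necrotic, upper right late apoptotic, bottom left live, bottom right early apoptotic. Three experiments; representative results shown.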

A549 [2] = test: Induction of apoptosis in human A549 cells assessed as early apoptotic cells at 10 nM after 48 hrs by annexin V-FITC/propidium iodide staining based flow cytometry (reference value: 0.19 %); type: functional; outline: as §2
A549 [3] = test: Disruption of microtubule organization in human A549 cells assessed as appearance of dotted disorder formations at 10 nM measured after 24 hrs by immunofluorescence laser confocal microscopy analysis; type: functional, cell-based
Outline: (§3)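 A549 cells plated in confocal dishes and exposed to DMSO or compound at 1, 5 or 10 nM for 24 h. Cells were fixed, immunostained for microtubules and imaged by laser confocal microscopy. Performed three times.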

HCT-116 = test: Antiproliferative activity against human HCT116 cells assessed as cell growth inhibition measured after 48 hrs by MTT assay; type: functional, cell-based; details: HCT-116, 48 h; outline: as §1
HepG2 = test: Antiproliferative activity against human HepG2 cells assessed as cell growth inhibition measured after 48 hrs by MTT assay; type: functional, cell-based; details: HepG2, 48 h; outline: as §1
A549 [4] = test: Induction of apoptosis in human A549 cells assessed as necrotic cells at 5 nM after 24 hrs by annexin V-FITC/propidium iodide staining based flow cytometry (reference value: 0.03 %); type: functional; outline: as §2
A549 [5] = test: Induction of apoptosis in human A549 cells assessed as early apoptotic cells at 5 nM after 48 hrs by annexin V-FITC/propidium iodide staining based flow cytometry (reference value: 0.19 %); type: functional; outline: as §2
[6] = Metabolic stability in Sprague-Dawley rat liver microsomes assessed as parent compound remaining after 60 mins in presence of NADPH by HPLC-UV-MS analysis; type: ADME, Microsome; details: read-out: Stability
Outline: (§4)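 Compound incubated with rat liver microsomes in buffer containing an NADPH regenerating system. Percentage of parent remaining was determined at time points up to 180 min, and half-life was derived.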

A549 [7] = test: Induction of apoptosis in human A549 cells assessed as late apoptotic cells at 10 nM after 24 hrs by annexin V-FITC/propidium iodide staining based flow cytometry (reference value: 0.02 %); type: functional; outline: as §2
A549 [8] = test: Induction of apoptosis in human A549 cells assessed as late apoptotic cells at 5 nM after 48 hrs by annexin V-FITC/propidium iodide staining based flow cytometry (reference value: 0.02 %); type: functional; outline: as §2
A549 [9] = test: Induction of apoptosis in human A549 cells assessed as early apoptotic cells at 1 nM after 24 hrs by annexin V-FITC/propidium iodide staining based flow cytometry (reference value: 0.19 %); type: functional; outline: as §2
A549 [10] = test: Induction of apoptosis in human A549 cells assessed as late apoptotic cells at 1 nM after 48 hrs by annexin V-FITC/propidium iodide staining based flow cytometry (reference value: 0.02 %); type: functional; outline: as §2
A549 [11] = test: Induction of apoptosis in human A549 cells assessed as late apoptotic cells at 5 nM after 24 hrs by annexin V-FITC/propidium iodide staining based flow cytometry (reference value: 0.02 %); type: functional; outline: as §2
A549 [12] = test: Induction of apoptosis in human A549 cells assessed as late apoptotic cells at 1 nM after 24 hrs by annexin V-FITC/propidium iodide staining based flow cytometry (reference value: 0.02 %); type: functional; outline: as §2
A549 [13] = test: Induction of apoptosis in human A549 cells assessed as necrotic cells at 5 nM after 48 hrs by annexin V-FITC/propidium iodide staining based flow cytometry (reference value: 0.03 %); type: functional; outline: as §2
[14] = Metabolic stability in Sprague-Dawley rat liver microsomes assessed as parent compound remaining after 120 mins in presence of NADPH by HPLC-UV-MS analysis; type: ADME, Microsome; details: read-out: Stability; outline: as §4
A549 [15] = test: Induction of apoptosis in human A549 cells assessed as early apoptotic cells at 1 nM after 48 hrs by annexin V-FITC/propidium iodide staining based flow cytometry (reference value: 0.19 %); type: functional; outline: as §2
A549 [16] = test: Cell cycle arrest in human A549 cells assessed as appearance of hypodiploid DNA content at sub G1 phase at 1 to 10 nM after 48 hrs by RNase/propidium iodide staining based flow cytometry analysis; type: functional
A549 [17] = test: Antiproliferative activity against human A549 cells assessed as cell growth inhibition measured after 48 hrs by MTT assay; type: functional, cell-based; details: A549, 48 h; outline: as §1
A549 [18] = test: Induction of apoptosis in human A549 cells assessed as necrotic cells at 1 nM after 24 hrs by annexin V-FITC/propidium iodide staining based flow cytometry (reference value: 0.03 %); type: functional; outline: as §2
Tubulin = Tubulin (Sus scrofa, UniProt P02554+P02550); test: (§5) Inhibition of porcine brain tubulin polymerization assessed as decrease in fluorescence intensity measured every 60 sec for 90 mins in presence of GTP by DAPI staining based fluorescence assay
Outline: (§6)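 Purified unpolymerised tubulin in reaction buffer incubated at 37 °C without or with compound at 0.75-7.5 µM. Polymerisation was followed as a rise in fluorescence intensity, and IC50 was derived. Performed three times.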

Tubulin (Sus scrofa) = Tubulin (Sus scrofa) (UniProt P02554+P02550); test: as §5; outline: as §6
Tubulin (Sus scrofa), sequence (P02550 whole entry, looked up): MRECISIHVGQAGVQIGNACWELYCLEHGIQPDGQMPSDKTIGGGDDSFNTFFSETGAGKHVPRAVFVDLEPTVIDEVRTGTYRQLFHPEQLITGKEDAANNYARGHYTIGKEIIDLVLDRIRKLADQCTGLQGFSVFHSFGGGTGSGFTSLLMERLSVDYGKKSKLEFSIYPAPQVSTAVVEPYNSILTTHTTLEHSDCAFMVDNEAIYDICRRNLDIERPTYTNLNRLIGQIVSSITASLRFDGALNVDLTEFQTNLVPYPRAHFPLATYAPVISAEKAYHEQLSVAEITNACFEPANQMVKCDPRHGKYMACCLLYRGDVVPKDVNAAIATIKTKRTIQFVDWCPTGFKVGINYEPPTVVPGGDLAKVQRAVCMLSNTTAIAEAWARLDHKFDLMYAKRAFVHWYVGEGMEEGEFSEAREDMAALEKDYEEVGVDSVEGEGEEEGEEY
Tubulin (Sus scrofa), sequence (P02554 whole entry, looked up): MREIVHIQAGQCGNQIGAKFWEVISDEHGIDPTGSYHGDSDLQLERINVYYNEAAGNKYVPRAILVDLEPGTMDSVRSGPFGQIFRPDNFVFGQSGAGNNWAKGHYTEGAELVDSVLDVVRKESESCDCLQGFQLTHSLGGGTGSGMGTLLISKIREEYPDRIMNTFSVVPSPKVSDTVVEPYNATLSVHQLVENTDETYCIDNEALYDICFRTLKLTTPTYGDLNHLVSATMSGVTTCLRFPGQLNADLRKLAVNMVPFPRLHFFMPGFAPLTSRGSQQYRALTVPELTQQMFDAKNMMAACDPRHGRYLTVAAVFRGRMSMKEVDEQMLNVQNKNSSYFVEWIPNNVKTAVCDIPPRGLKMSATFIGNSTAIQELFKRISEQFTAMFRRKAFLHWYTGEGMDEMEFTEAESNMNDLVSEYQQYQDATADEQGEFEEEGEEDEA

[19] = Half-life in Sprague-Dawley rat liver microsomes in presence of NADPH by HPLC-UV-MS analysis; type: ADME, Microsome; outline: as §4
A549 [20] = test: Induction of apoptosis in human A549 cells assessed as early apoptotic cells at 10 nM after 24 hrs by annexin V-FITC/propidium iodide staining based flow cytometry (reference value: 0.19 %); type: functional; outline: as §2
A549 [21] = test: Disruption of microtubule organization in human A549 cells assessed as microtubule spindle shrunk at 1 to 10 nM measured after 24 hrs by immunofluorescence laser confocal microscopy analysis; type: functional, cell-based; outline: as §3
[22] = Metabolic stability in Sprague-Dawley rat liver microsomes assessed as parent compound remaining after 150 mins in presence of NADPH by HPLC-UV-MS analysis; type: ADME, Microsome; details: Sprague-Dawley, liver microsomes, read-out: Stability; outline: as §4
A549 [23] = test: Induction of apoptosis in human A549 cells assessed as live cells at 5 nM after 24 hrs by annexin V-FITC/propidium iodide staining based flow cytometry (reference value: 99.75 %); type: functional; outline: as §2
A549 [24] = test: Induction of apoptosis in human A549 cells assessed as live cells at 1 nM after 48 hrs by annexin V-FITC/propidium iodide staining based flow cytometry (reference value: 99.75 %); type: functional; outline: as §2
A549 [25] = test: Induction of apoptosis in human A549 cells assessed as late apoptotic cells at 10 nM after 48 hrs by annexin V-FITC/propidium iodide staining based flow cytometry (reference value: 0.02 %); type: functional; outline: as §2
[26] = Metabolic stability in Sprague-Dawley rat liver microsomes assessed as parent compound remaining after 30 mins in presence of NADPH by HPLC-UV-MS analysis; type: ADME, Microsome; details: read-out: Stability; outline: as §4
A549 [27] = test: Induction of apoptosis in human A549 cells assessed as necrotic cells at 10 nM after 48 hrs by annexin V-FITC/propidium iodide staining based flow cytometry (reference value: 0.03 %); type: functional; outline: as §2

## COc1ccc2c(c1O)NC(=O)CN=C2c1cc(OC)c(OC)c([Se]C)c1
HeLa
  IC50: 8.3 nM
A549 [1]
  Activity: 76.72%
A549 [2]
  Activity: 65.4%
A549 [3]
  Activity: Active
HCT-116
  IC50: 8.9 nM
HepG2
  IC50: 12.6 nM
A549 [4]
  Activity: 0.03%
A549 [5]
  Activity: 28.68%
[6]
  remaining at 1 h: 86.3%
A549 [7]
  Activity: 0.13%
A549 [8]
  Activity: 11.71%
A549 [9]
  Activity: 5.71%
A549 [10]
  Activity: 3.25%
A549 [11]
  Activity: 0.32%
A549 [12]
  Activity: 0.17%
A549 [13]
  Activity: 2.28%
[14]
  remaining at 2 h: 66.1%
A549 [15]
  Activity: 13.64%
A549 [16]
  Activity: Active
A549 [17]
  IC50: 5.82 nM
A549 [18]
  Activity: 0.04%
Tubulin
  IC50: 1650 nM
Tubulin (Sus scrofa)
  inhibition: Dose-dependent effect
[19]
  half-life: 2.69 h
A549 [20]
  Activity: 23.06%
A549 [21]
  Activity: Active
[22]
  remaining at 2.5 h: 57.4%
A549 [23]
  Activity: 86.5%
A549 [24]
  Activity: 82.83%
A549 [25]
  Activity: 19.15%
[26]
  remaining at 0.5 h: 95.6%
A549 [27]
  Activity: 3.61%
